Measured values from ChEMBL document CHEMBL1649411, “Potent antitumor mimetics of annonaceous acetogenins embedded with an aromatic moiety in the left hydrocarbon chain part” (J Med Chem, 2011).

Experiments:
[1] = Cytotoxicity against HLF after 72 hrs by MTT assay; type: cell-based; settings: human, HLF cells
How it was run: (§1)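 Cells were grown in DMEM with penicillin-streptomycin, L-glutamine and 10% FBS, then seeded at 5 × 10³ cells/well. MTT (5 mg mL^-1 stock) was added for 4 h, then dissolved in DMSO. A570 was read against a 690 nm reference, with at least four replicates. Inhibition was calculated versus blank-corrected vehicle control, giving GI50.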

SGC-7901 = assay: Cytotoxicity against human SGC7901 cells after 72 hrs by MTT assay; type: functional; settings: SGC-7901, 72 h; how it was run: as §1
HCT-116 = assay: Cytotoxicity against human HCT116 cells after 72 hrs by MTT assay; type: functional; settings: HCT-116, 72 h
How it was run: (§2)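 Cells were maintained in F12/DMEM with penicillin-streptomycin, L-glutamine and 10% FBS, and plated at 5 × 10³ cells/well. Sixteen hours later, medium containing compound ([…]) or DMSO vehicle was added for 72 h. MTT (5 mg mL^-1 stock) was applied for 4 h and formazan dissolved in DMSO. Absorbance was read at 570/690 nm in at least quadruplicate. Growth inhibition versus blank-corrected controls gave GI50.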

[2] = Cytotoxicity against human BEAS2B cells after 72 hrs by MTT assay; type: cell-based, BEAS-2B; how it was run: as §1
MCF7 = assay: Cytotoxicity against human MCF7 cells after 72 hrs by MTT assay; type: functional; settings: MCF7, 72 h; how it was run: as §1
HT-29 = assay: Cytotoxicity against human HT-29 cells after 72 hrs by MTT assay; type: functional; settings: HT-29, 72 h; how it was run: as §2
A549 = assay: Cytotoxicity against human A549 cells after 72 hrs by MTT assay; type: functional; settings: A549, 72 h; how it was run: as §1

Compound: COc1ccc2cc(CCC[C@H](O)COCCOC[C@@H](O)CCCCC(O)CCCCCCCC3=C[C@H](C)OC3=O)ccc2c1 (stereo partly specified)
- GI50 at 72 h [1]: 10 µM
- GI50 (SGC-7901): 0.082 µM
- GI50 (HCT-116): 1.1 µM
- GI50 at 72 h [2]: > 100 µM
- GI50 (MCF7): 12.6 µM
- GI50 (HT-29): 1.1 µM
- GI50 (A549): 3.7 µM

Compound: C[C@H]1C=C(CCCCCCCC(O)CCCC[C@H](O)COCCOC[C@@H](O)CCCc2cccc(O)c2)C(=O)O1 (stereo partly specified)
- GI50 at 72 h [1]: > 100 µM
- GI50 (SGC-7901): 1 µM
- GI50 (HCT-116): 2.8 µM
- GI50 at 72 h [2]: > 100 µM
- GI50 (MCF7): 24.5 µM
- GI50 (HT-29): 69 µM
- GI50 (A549): 6 µM

Compound: C[C@H]1C=C(CCCCCCCC(O)CCCC[C@H](O)COCCOC[C@@H](O)CCCc2ccc(-c3ccccc3)cc2)C(=O)O1 (stereo partly specified)
- GI50 at 72 h [1]: > 100 µM
- GI50 (SGC-7901): 0.02 µM
- GI50 (HCT-116): 0.134 µM
- GI50 at 72 h [2]: > 100 µM
- GI50 (MCF7): 0.154 µM
- GI50 (HT-29): 0.355 µM
- GI50 (A549): 0.177 µM

Compound: CCCCCC[C@H](O)COCCOC[C@@H](O)CCCCC(O)CCCCCCCC1=C[C@H](C)OC1=O (stereo partly specified)
- GI50 at 72 h [1]: 11.1 µM
- GI50 (SGC-7901): 2 µM
- GI50 (HCT-116): 4.2 µM
- GI50 at 72 h [2]: > 100 µM
- GI50 (MCF7): 5.8 µM
- GI50 (HT-29): 19.4 µM
- GI50 (A549): 10.8 µM

Compound: CCCCCCCCCC[C@H](O)COCCOC[C@@H](O)CCCCCCCCCCCCC1=C[C@H](C)OC1=O
- GI50 at 72 h [1]: 20.9 µM
- GI50 (SGC-7901): 0.065 µM
- GI50 (HCT-116): 0.113 µM
- GI50 at 72 h [2]: 120 µM
- GI50 (MCF7): 0.276 µM
- GI50 (HT-29): 0.291 µM
- GI50 (A549): 0.305 µM

Compound: C[C@H]1C=C(CCCCCCCC(O)CCCC[C@H](O)COCCOC[C@@H](O)CCCCC2CCCCC2)C(=O)O1 (stereo partly specified)
- GI50 at 72 h [1]: 5.5 µM
- GI50 (SGC-7901): 0.75 µM
- GI50 (HCT-116): 1.6 µM
- GI50 at 72 h [2]: 61 µM
- GI50 (MCF7): 1.8 µM
- GI50 (HT-29): 5.4 µM
- GI50 (A549): 4.5 µM

Compound: COc1ccc(CCC[C@H](O)COCCOC[C@@H](O)CCCCC(O)CCCCCCCC2=C[C@H](C)OC2=O)cc1 (stereo partly specified)
- GI50 at 72 h [1]: 11.3 µM
- GI50 (SGC-7901): 0.198 µM
- GI50 (HCT-116): 2.3 µM
- GI50 at 72 h [2]: > 100 µM
- GI50 (MCF7): 23.3 µM
- GI50 (HT-29): 4.3 µM
- GI50 (A549): 4.5 µM

Compound: C[C@H]1C=C(CCCCCCCC(O)CCCC[C@H](O)COCCOC[C@@H](O)CCCc2ccccc2)C(=O)O1 (stereo partly specified)
- GI50 at 72 h [1]: 7.4 µM
- GI50 (SGC-7901): 0.275 µM
- GI50 (HCT-116): 0.394 µM
- GI50 at 72 h [2]: > 100 µM
- GI50 (MCF7): 0.84 µM
- GI50 (HT-29): 1.1 µM
- GI50 (A549): 0.773 µM
